Experimental data taken from publication PMC7641989 (Nature biotechnology, 2020).
Where a SMILES comes first, the peptide text is derived from it. [ ]: non-standard residue; d: D form.

Assays:
[1] = system: WD-fed LDLr-/- mice; test: Analysis of atherosclerosis; type: in vivo, mouse; conditions: completion of the 10-week study, en face staining, vs vehicle
In short: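 LDLr-/- mice, moved from chow to Western diet (15.8% fat, 1.25% cholesterol, no cholate) at 8–12 weeks, given test compound at 180 µM in drinking water (PBS pH 7.4, 1% sucrose; vehicle alone for controls) for 10 weeks. Lesions assessed by en face staining of the entire aorta and by aortic root sectioning. n=8 treated, 18 vehicle; mean ± SD, one-way ANOVA with Dunnett test.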

[2] = Pharmacokinetics, LC-MS SIM quantitation in plasma; type: in vivo, mouse; conditions: pharmacokinetic and excretion studies, result in words
[3] = system: WD-fed LDLr-/- mice; test: Plasma total cholesterol in peptide-treated WD-fed mice; type: in vivo, mouse
In short: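 Western-diet-fed LDLr-/- mice received test compound at 180 µM in drinking water (PBS pH 7.4, 1% sucrose; vehicle controls) starting with the diet switch. Plasma total cholesterol was measured enzymatically at the two-week blood draw. Results given as mean ± SD.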

[4] = system: gut microbiota from cecum of WD-fed LDLr-/- mice; test: In vitro en masse gut microbiota screening assay; type: cell-based, mouse; conditions: en masse screen, result in words
In short: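 Cecal contents came from female LDLr-/- mice (8–10 weeks) fed WD for two weeks, pooled from 3 co-housed mice, with all steps anaerobic. The PBS suspension was diluted 1:12.5 in Chopped Meat Carbohydrate Broth and dosed with test compound at a final 16 or 64 µM. Ampicillin (4 µg/mL) and chloramphenicol (8 µg/mL) were controls. Samples ran 20 h at 37 °C with hourly OD600, then 16S sequencing gave genus-level Shannon diversity and the Bacteroidetes:Firmicutes ratio.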

[5] = LC-MS SIM quantitation of peptide levels in feces; type: in vivo, mouse; conditions: pharmacokinetic and excretion studies, result in words
In short: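 Intact test compound was measured in extracted feces by LC-MS selected ion monitoring of the parent ions. Standard curves came from two independent extractions. Fecal samples were taken at week 5 (n=4 mice per group) and measured in duplicate. Daily dry fecal output was weighed over 24 h in individually housed mice. Expected maximum fecal level was calculated from the 0.18 mM drinking-water concentration, water intake and fecal output.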

[6] = system: WD-fed LDLr-/- mice; test: In vivo safety during 10-week daily oral dosing; set-up: species or system mouse
In short: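 Mice were weaned at 4 weeks and fed chow, then switched at 8–12 weeks to Western diet for 10 weeks. Test compound was dissolved by sonication in PBS (pH 7.4) with 1% sucrose, given ad libitum in drinking water at 180 µM and refreshed daily or every other day. Vehicle controls received PBS/1% sucrose. Liver enzyme activities in plasma were measured by enzymatic assays.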

[7] = 10 weeks daily oral administration, n=7 treated mice

With CC(C)C[C@@H]1NC(=O)[C@@H](Cc2c[nH]c3ccccc23)NC(=O)[C@H](CCCCN)NC(=O)[C@@H](Cc2c[nH]cn2)NC(=O)[C@H](CO)NC(=O)[C@@H](Cc2c[nH]cn2)NC(=O)[C@H](CCCCN)NC(=O)[C@@H](Cc2c[nH]c3ccccc23)NC1=O [peptide 1] (cyclo([dW]L[dW]K[dH]S[dH]K)) the “reduction of whole aorta atherosclerotic lesion area” value [1] was 37%, the oral systemic bioavailability [2] was “non-absorbable (lack oral systemic bioavailability)” and the “reduction of plasma total cholesterol compared to the untreated WD group” value ([3]; two-week time point, oral in drinking water, ~35 mg/kg/day) was 37%. For the same compound, the “remodeling of the microbiota community in vitro” value [4] was “did remodel the microbiota community in vitro”, the “stability in the gut” value [5] was “remain largely intact throughout the gut” and the “signs of discomfort or toxicity” value ([6]; 10-week daily-dosing regimen, ad libitum in the drinking water, ~35 mg/kg/day) was “no signs of discomfort or toxicity”. The “liver weights and spleen weights” value [6, 7] was “did not significantly differ from vehicle controls”, the “plasma levels of ALT and AST” value [6, 7] was “did not significantly differ from vehicle controls” and the body weights ([6]; during the 10-week treatment, n=7 treated mice) was “did not differ from vehicle controls”.

For NC(=O)CC[C@@H]1NC(=O)[C@@H](Cc2c[nH]cn2)NC(=O)[C@H](Cc2c[nH]cn2)NC(=O)[C@@H](CCC(N)=O)NC(=O)[C@H](Cc2ccc(O)cc2)NC(=O)[C@@H](Cc2c[nH]c3ccccc23)NC(=O)[C@H](Cc2c[nH]c3ccccc23)NC(=O)[C@@H](Cc2ccccc2)NC1=O [peptide 15] (cyclo(H[dH]Q[dF]W[dW]Y[dQ])), the “total plasma cholesterol compared to vehicle controls” value ([3]; 2-wk timepoint, oral dosing, result in words) was “did not reduce plasma total cholesterol levels” and the “remodeling of the microbiota community in vitro” value [4] was “remodeled the gut microbiota in vitro, but not toward a CHD-like state”.
